Data published in publication PMC3100537 (Biochemistry, 2011).
Where “and” joins values, the source holds several entries; their conditions need not be identical. Equal values may be shown once.

Legend:
[1] = DMS cross-linking / SDS-PAGE of self-associated forms; assay type: physicochemical; settings: 20-fold molar excess DMS, 3 h, 25 °C; SDS-PAGE 10–20% Tricine gel
In short: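 Peptide at various concentrations reacted with 20-fold molar excess dimethylsuberimidate for 3 h at 25°C, then quenched with 50 mM Tris-HCl. Mixed with SDS loading buffer, boiled 1 min, and run on 10–20% Tris-Tricine SDS-PAGE. Protein stain visualized cross-linked species, sized against 1.7–40 kDa markers.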

J774 mouse macrophages = settings: lipid-free peptide; cited from earlier work
[2] = Circular dichroism spectroscopy, secondary structure; assay type: physicochemical
In short: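 Lipid-free peptide in 10 mM sodium phosphate, pH 7.4, at 25°C; 2 mg/ml stock diluted in the same buffer to 6–310 μM (18–1000 μg/ml). Four scans at 20 nm/min averaged per concentration. α-Helicity derived from molar ellipticity at 222 nm; [θ]222/[θ]208 ratio plotted against concentration. For TFE, 0.2 mg/ml peptide held ±50% TFE for 30 min at 25°C before scanning (n=3).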

[3] = Non-denaturing gradient gel electrophoresis; assay type: physicochemical; settings: Native-PAGE 4–20% Tris-glycine gel; stock solutions 1 mg/ml PBS, pH 7.4; 3 μg per well
[4] = Small angle X-ray scattering; assay type: physicochemical
In short: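 Concentration-scaled intensity at q = 0 converted to mass by calibration against lysozyme, xylanase and BSA. Ab initio shape from ten averaged modelling runs. Two independent peptide preparations measured.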

[5] = Gel-filtration chromatography; assay type: physicochemical
In short: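 Size-exclusion FPLC on Superdex 75 or Superdex Peptide columns equilibrated in PBS (10 mM phosphate, 150 mM NaCl, pH 7.4), run at 0.5 ml/min at room temperature. 0.2 ml of peptide stock (0.125 to 140 mg/ml; concentration set by A280) injected, with elution read at 280 or 215 nm. Columns calibrated with molecular weight standards. Stocks also run after 2 years' sterile storage at 4°C or 24 h at 37°C.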

physchem = settings: pH 7.4, aqueous buffer

| concentration range of dissociation of the tetrameric assembly to monomers [1] | α-helical content, extensively diluted sample ([2]; 6 μM, i.e. 18 μg/ml, 10 mM phosphate buffer pH 7.4, 25 °C) | α-helical content with 50% TFE compared to controls with no TFE ([2]; 0.2 mg/ml, 10 mM phosphate pH 7.4, 30 min TFE at 25 °C, n=3) | 222/208 ellipticity ratio ([2]; 50% TFE) | α-helical content ([2]; lipid-free peptide, 10 mM phosphate buffer pH 7.4, 25 °C, 0.2 mg/ml (62 μM), from molar ellipticity at 222 nm, mean ± SD, n=4) | SAXS MW relative to monomeric weight of the peptide (3230 Da) ([4]; 2–8 mg/ml PBS pH 7.4) | aggregation detected from X-ray intensity profiles ([4]; peptide at 2–8 mg/ml PBS) | gel-filtration profile after prolonged storage ([5]; 2 years in PBS at 4 °C under sterile conditions, data not shown) | concentration at which monomeric ATI-5261 predominated ([5]; FPLC (Superdex 75 and Peptide columns) and SDS-PAGE/DMS cross-linking) | concentration at which peptide monomers were predominant ([5]; FPLC, allowing for ~10-fold dilution on the columns, PBS pH 7.4) | MW of the peptide assembly by FPLC ([5]; Superdex Peptide 10/300 GL column, 1 mg peptide/ml, PBS, A215, calibrated with (Gly)6, aprotinin, ribonuclease A) | gel-filtration profile after incubation at 37 °C ([5]; incubation at 37 °C for 24 h, data not shown) | solubility (physchem) | α-helical content, presence of 50% TFE ([2]; 0.2 mg/ml, 50% TFE) | α-helical content, absence of TFE ([2]; 0.2 mg/ml, no TFE) | Substance | concentration of saturation in cholesterol efflux (J774 mouse macrophages) | migration form on non-denaturing gel (aggregation) [3] |
| --- | --- | --- | --- | --- | --- | --- | --- | --- | --- | --- | --- | --- | --- | --- | --- | --- | --- |
| 0.5 to 0.025 mg/ml | 82.6% | remained unchanged | < 1 | 74.1±6.8% | ~4 times and 4.1 times | Little or no aggregation | not altered | ≤ 25000 ng/mL | < 25000 ng/mL | 12.8 kDa | not altered |  |  |  | Ac-EVRSKLEEWFAAFREFAEEFLARLKS-NH2 [ATI-5261] | 3 µg/mL | low molecular weight (LMW) band |
|  |  |  |  |  |  |  |  |  |  |  |  | ~1000 µg/mL | 49% | 28% | Ac-DWFKAFYDKVAEKFKEAF-NH2 [peptide 4F, reference compound] |  | aggregated as high molecular weight (HMW) species |
